Measured values gathered from unrelated publications.
Target: Muscarinic acetylcholine receptor M1 (CHRM1, Homo sapiens, UniProt P11229)
Concentration: 10 µM
One construct used (P11229 1-460): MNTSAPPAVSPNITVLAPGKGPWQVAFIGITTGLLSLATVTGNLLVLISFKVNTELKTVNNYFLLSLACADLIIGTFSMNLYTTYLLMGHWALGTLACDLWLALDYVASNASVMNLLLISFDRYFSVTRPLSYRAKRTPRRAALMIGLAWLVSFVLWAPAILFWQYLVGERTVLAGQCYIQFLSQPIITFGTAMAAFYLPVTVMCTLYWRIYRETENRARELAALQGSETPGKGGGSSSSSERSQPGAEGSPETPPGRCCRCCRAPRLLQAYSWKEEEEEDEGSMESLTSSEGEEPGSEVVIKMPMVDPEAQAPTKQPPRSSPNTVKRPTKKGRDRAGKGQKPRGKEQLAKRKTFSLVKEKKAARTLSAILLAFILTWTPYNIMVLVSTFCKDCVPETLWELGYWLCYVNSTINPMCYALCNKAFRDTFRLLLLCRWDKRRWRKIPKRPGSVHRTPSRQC

| SMILES | test | inhibition [%] |
| --- | --- | --- |
| CCN(CC)c1ccc(C2Nc3ccc(C(=O)c4ccccc4)cc3NC3=C2C(=O)CC(C)(C)C3)cc1 (centres unmarked) | ligand displacement, radioligand | -4 |
| Oc1cccc(Nc2nc(-c3ccc(F)cc3F)cs2)c1 | cell-free assay | -66 |
| CCCNc1nc2ccccc2n1Cc1ccc(Cl)cc1 | ligand displacement | -16.1 |
| O=C1N=C(N2CCCCN2)S/C1=C\c1ccc(F)cc1O | ligand displacement, radioligand | < 10 |
| O=C(c1ccc(Cl)cc1)N(Cc1ccccc1)C1CCCCC1 | cell-free assay | -25.8 |
| N#Cc1cc(Cn2c(N3CCCC3)nc3ccccc32)ccc1F | ligand displacement | -15.5 |
| CCN(Cc1ccccc1C(F)(F)F)C(=O)C1CCN(S(=O)(=O)c2ccc3[nH]ncc3c2)CC1 | ligand displacement, radioligand | 1 |
| O=C(Nc1ccc(S(=O)(=O)N2CCC(Cl)CC2)cc1)c1ccc([N+](=O)[O-])o1 | ligand displacement, radioligand | 2 |
